In the library only some 2.5% were active in any assay of this set; here they are far more common.
H9c2 TAG inh: triacylglycerol accumulation inhibition; H9c2 cells, Nile Red lipid (TAG) fluorescence; cells loaded with 200 µM oleic acid; inhibition, % at 12.5 µM; actives 0.66% (n = 230,000); AID 651582;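 active = pattern-corrected inhibition of lipid staining of at least 50% with the nuclear-stain viability signal not falling by more than 50%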;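 also: 0% = DMSO wells and 100% = triacsin C control wells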
SR-BI HDL uptake: mouse SR-BI HDL lipid transfer inhibition; ldlA[mSR-BI] CHO cells, DiI-HDL uptake fluorescence, 3 h; inhibition, % at 12.5 µM; actives 0.96% (n = 320,000);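 active = mean replicate inhibition of at least 70% and a set share of replicates each scoring 70 or more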;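 also: 0% = median of neutral control wells and 100% = median of positive control wells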
Target sequence (Q61009 whole entry, looked up): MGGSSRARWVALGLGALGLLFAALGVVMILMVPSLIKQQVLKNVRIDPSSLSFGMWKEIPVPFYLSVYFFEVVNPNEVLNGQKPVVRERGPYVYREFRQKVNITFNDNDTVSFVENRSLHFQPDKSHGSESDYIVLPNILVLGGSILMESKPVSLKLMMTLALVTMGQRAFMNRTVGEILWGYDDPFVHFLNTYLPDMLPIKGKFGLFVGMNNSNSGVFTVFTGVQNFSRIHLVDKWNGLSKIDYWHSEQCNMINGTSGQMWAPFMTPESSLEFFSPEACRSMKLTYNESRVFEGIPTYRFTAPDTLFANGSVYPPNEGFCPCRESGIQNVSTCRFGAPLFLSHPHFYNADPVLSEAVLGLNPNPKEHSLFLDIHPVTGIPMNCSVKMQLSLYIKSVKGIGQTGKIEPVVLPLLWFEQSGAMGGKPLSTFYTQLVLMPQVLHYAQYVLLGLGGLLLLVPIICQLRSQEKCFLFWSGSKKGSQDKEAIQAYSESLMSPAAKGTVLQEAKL
SMARCA2 act: increases SMARCA2 function in MMTV reporter cells; MG213 cells, MMTV-luciferase reporter, dexamethasone, overnight; activation, % at 9.1 µM; actives 1% (n = 370,000); in the data active = activation above about 7.8%;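 also: 0% = vehicle wells and 100% = reference activator wells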
Vif inh: HIV Vif inhibition. inhibition, % at 7.49 µM. actives 0.35% (n = 340,000). HEK293T cells, Vif self-association by quenched fluorescence, imaging, 24 h. AID 602346; in the data active = inhibition above about 50%, passing the limit was not always enough
SR-BI DiI-HDL act: activators of SR-BI mediated HDL lipid uptake; CHO ldlA[mSR-BI] cells, DiI-HDL uptake fluorescence, 3 h; 100 = double the neutral-control signal; activation, % at 12.5 µM; actives 0.096% (n = 320,000); AID 504775;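 active = mean replicate activation of at least 60% and every replicate at or above 60%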;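 also: 0% = median plate neutral-control signal and 100% = twice that signal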
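Material – SR-BI-overexpressing, LDLR-lacking CHO cells · Medium – BSA-supplemented, HEPES-buffered Ham's F12, pH 7.4 · Doses – single concentration · Times – compound with DiI-HDL co-incubation, 3 h at 37 °C · Measured by – bottom-read fluorescence, 550/595 nm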
SMARCA2 act conf: SMARCA2 activation, confirmation screen. shares compounds with SMARCA2 act. MG213 cells, MMTV-luciferase with dexamethasone, luminescence, overnight; MG213 cells expressing E1A, Rb sequestered; DMSO wells 0%, reference activator 100%. activation, % at 9.1 µM. actives 30% (n = 3,500). AID 652260;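 active = activation above its plate's cutoff, the mean activation of tested wells plus 3 SD, cut at about 7.9% in these data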
VP16 Luc act: counter-screen for SMARCA2 activators: GAL4-VP16 luciferase reporter activation; AID 686939; HEK293 GAL4-VP16 pG5luc reporter, luciferase luminescence; scaled: DMSO wells 0%, SAHA wells 100%; actives 41% (n = 3,500); shares compounds with SMARCA2 act; activation, % at 9.1 µM;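 active = activation above the solvent-only control well mean plus 3 SD, averaged across control plates, cut at about 5.2% in these data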
The depositor's hits bear a star; ? = inconclusive; . = not tested or not shown.

SMILES | H9c2 TAG inh | SR-BI HDL uptake | SMARCA2 act | Vif inh | SR-BI DiI-HDL act | SMARCA2 act conf | VP16 Luc act
CCc1c(C)nc2cc(-c3ccc(OC)cc3)[nH]n2c1=O | . | 4.0 | 8.9* | 6.3 | -4.0 | 10.9* | 10.6*
COC(=O)C1=C(C)N(Cc2ccc(F)cc2)C(=S)NC1c1cccc(Br)c1 (stereo not given) | . | . | -5.2 | . | . | . | .
O=C(Nc1ccccc1)[C@@H]1CC=C[C@@H]2CCN(C3CCCCC3)C(=O)[C@@H]21 | 3.0 | -11.8 | 0.8 | 4.5 | 11.8 | . | .
CN(C)CCNc1ncnc2c1cnn2-c1ccc(Cl)cc1 | 30.8 | . | 13.5* | . | . | 10.6* | 11.5*
N#CC(Cc1cccs1)c1nc2ccccc2[nH]1 (stereo not given) | 5.9 | . | 8.6* | -8.2 | . | 1.6 | 2.4
Nc1nc(Cl)cc(Nc2ccccc2Cl)n1 | . | 2.5 | 9.5* | ? | -2.5 | 4.8 | 1.0
CCCCCOc1ccc(C(=O)N(Cc2ccco2)C2CCS(=O)(=O)C2)cc1 (stereo not given) | . | -16.3 | 8.9* | . | 16.3 | -3.5 | 0.3
COc1cccc(NC(=O)c2ccc3nsnc3c2)c1 | . | 32.1 | 8.1* | 5.8 | -32.1 | 3.7 | 10.3*
CCCCCCCCN1C(=O)[C@@H](CC(=O)NCc2cccs2)C[C@@]2(C(=O)OC)C1=C[C@H](C1CCCC1)O[C@@H]2C | . | . | -0.3 | . | . | . | .
C/C(=N\NC(=O)c1ccccc1[N+](=O)[O-])c1c(O)cc(C)oc1=O | . | -9.4 | 0.6 | 9.3 | 9.4 | . | .
CCOc1ccccc1N(CC(=O)Nc1ccc(S(=O)(=O)N2CCOCC2)cc1)S(C)(=O)=O | . | . | 11.7* | -3.1 | . | -1.3 | 1.2
CN(CC(=O)NCc1ccncc1)S(=O)(=O)c1ccc(F)cc1 | . | -30.9 | 8.3* | . | 30.9 | -1.8 | -0.2
COc1c(F)c(F)c(C(=O)Nc2ccccc2N2CCN(C(=O)C(C)C)CC2)c(F)c1F | . | 55.1 | 8.0* | 1.0 | -55.1 | -3.8 | -0.8
COc1cc2nc(CN3CCN(S(=O)(=O)c4ccccc4C(F)(F)F)CC3)[nH]c(=O)c2cc1OC | 1.9 | -3.5 | -8.0 | 8.6 | 3.5 | . | .
CCOC(=O)CSc1nc(-c2ccc3c(c2)OCO3)ccc1C#N | -5.7 | 31.0 | 5.7 | -6.6 | -31.0 | . | .
COc1ccc2nc3cc(Cl)ccc3c(C#N)c2c1 | -4.6 | -1.5 | 5.7 | -3.3 | 1.5 | . | .
O=C(NCC1CCN(C(=O)C(=O)c2cc3ccccc3o2)CC1)c1cccnc1 | . | . | -5.5 | . | . | . | .
Cc1ccc(C(=O)Oc2oc(-c3ccco3)nc2C=Nc2ccc(Cl)cc2)cc1 | 16.4 | 16.5 | 8.0* | 0.8 | -16.5 | 1.6 | 20.3*
Cc1nc(CS(=O)(=O)c2ccccc2)cc(Sc2ccccc2Cl)n1 | -29.9 | 10.9 | 8.2* | -5.0 | -10.9 | 7.1 | 6.9*
C[C@@H]1CCCCO[C@@H](CN(C)C(=O)CCC(F)(F)F)[C@@H](C)CN([C@H](C)CO)C(=O)c2cc(NS(=O)(=O)c3cccs3)ccc2O1 | . | . | -1.9 | . | . | . | .
CCOC(=O)c1cnc2c(ccc3ccccc32)c1N | 16.1 | 9.2 | 3.5 | -3.9 | -9.2 | . | .
O=C(c1ccc(Cl)cc1)C1CCN(Cc2ccccc2)CC1 | . | 13.9 | 8.2* | 4.6 | -13.9 | -3.5 | -0.9
CCOC(=O)CCCSc1nc(-c2ccc3c(c2)OCO3)cc(C(F)(F)F)c1C#N | . | 38.7 | 8.7* | -8.6 | -38.7 | -0.1 | 1.9
CCCN(CC(=O)Nc1ccccc1C)C(=O)c1ccc2ccccc2n1 | 11.7 | -0.7 | -0.8 | -4.2 | 0.7 | . | .
Cc1ccc(CN2CCCCC(NC(=O)Nc3cccc(F)c3)C2=O)cc1 (stereo not given) | . | . | -1.6 | . | . | . | .
SMILES | H9c2 TAG inh | SR-BI HDL uptake | SMARCA2 act | Vif inh | SR-BI DiI-HDL act | SMARCA2 act conf | VP16 Luc act
COc1cc2c(cc1OC(C)=O)C(=O)CCCC2 | . | . | 0.1 | -1.4 | . | . | .
O=S1(=O)c2cc(Cl)ccc2N2CC[C@H](C2)N1Cc1ccc(Cl)c(Cl)c1 | . | . | -3.7 | . | . | . | .
CC(/C=N/NC(=O)c1ccco1)=C\c1ccccc1 | -4.1 | -4.5 | 9.4* | . | 4.5 | 11.1* | 6.1*
COC(=O)[C@]12C[C@H](CC(=O)NCc3ccc(OC)c(OC)c3)C(=O)N(Cc3ccccc3)C1=C[C@H](COCc1ccccc1)O[C@@H]2C | . | . | -2.6 | . | . | . | .
Cc1ccc(C(=O)CSc2nc3ccccc3c(=O)[nH]2)cc1 | . | -13.1 | 9.6* | -1.3 | 13.1 | -0.7 | 1.7
COc1ccc(Br)c(C(=O)Nc2nc3ccccc3[nH]2)c1 | . | . | 8.8* | 9.3 | . | 7.8* | 2.1
COc1ccccc1OCc1nc2ccccc2[nH]1 | . | -14.2 | 3.3 | -0.5 | 14.2 | . | .
COC(=O)c1cc2c(c3c4cc(OC)ccc4n(S(=O)(=O)c4ccc(C)cc4)c13)C(=O)N(C)C2 | . | . | -4.5 | . | . | . | .
CCCc1cc2c(=O)c(-c3ccccn3)coc2cc1OC | . | 6.8 | 10.8* | 2.8 | -6.8 | 17.6* | 6.2*
CN1CCCC1CCNc1ccc2oc3ccccc3c(=O)c2c1 (stereo not given) | . | . | 3.7 | . | . | . | .
Cc1cc(C(=O)NC2CCCCC2)c(C)n1-c1ccc(F)cc1 | . | -8.7 | 8.0* | 7.8 | 8.7 | 5.2 | 10.7*
CCOC(=O)C1=C(N)OC(C)=C(C#N)C1c1ccco1 (stereo not given) | . | -36.3 | 9.0* | -8.0 | 36.3 | 1.5 | 1.1
CC(C)N(Cc1cn(Cc2ccccc2)nn1)S(=O)(=O)c1ccc(F)cc1Br | . | . | 8.7* | . | . | -1.9 | 0.0
Cc1ccc2nc(SCn3nnc4ccccc4c3=O)[nH]c2c1 | . | -7.4 | 8.4* | -11.0 | 7.4 | 8.1* | 13.1*
CC(=O)CSc1cc(-c2ccccc2)nc2ncnn12 | 4.6 | -9.4 | -1.8 | -3.3 | 9.4 | . | .
O=C(COc1ccccc1)NCC1(N2CCCCC2)CCCCC1 | 2.3 | -21.8 | 9.6* | 10.1 | 21.8 | -1.9 | 0.4
Cc1ccc(OCc2nn3c(C4CCCCC4)nnc3s2)cc1 | . | . | -6.4 | . | . | . | .
CCCNC(=O)COc1ccc2c(=O)c(Oc3ccccc3F)coc2c1 | . | -3.0 | -2.5 | -17.0 | 3.0 | . | .
CCc1ccc(C(O)c2ncc(-c3ccccc3F)[nH]2)cc1 (stereo not given) | -2.2 | . | 13.3* | 5.4 | . | 4.9 | 4.7
O=C(Nc1ccccc1Br)C(=O)N1CCCC1 | . | -5.6 | -1.7 | 4.6 | 5.6 | . | .
COc1ccc(C(=O)CSc2nccn2C)cc1 | . | . | 11.1* | 8.9 | . | 4.5 | 4.6
COCCCNC(=O)C[C@H]1C(=O)N(Cc2ccc(OC)cc2)C2=CCCCC[C@@]21C(=O)OC | . | . | -1.7 | . | . | . | .
CCOc1ccc2nc(NC(=O)CSc3cn[nH]n3)sc2c1 | . | 19.9 | 12.0* | -1.4 | -19.9 | 8.2* | 12.9*
